# Laboratory results reported in ChEMBL document CHEMBL4602716, “Development of Selective Histone Deacetylase 6 (HDAC6) Degraders Recruiting Von Hippel-Lindau (VHL) E3 Ubiquitin Ligase” (ACS Med Chem Lett, 2020).
# Active and inactive are the calls of the source. The calls are words filed in the database; no cut-off is given here.
# Assays:
# Assay type in all cases: cell-based
# [1] = biological target: T1, von Hippel-Lindau disease tumor suppressor/Protein deacetylase HDAC6 (Homo sapiens, UniProt Q9UBN7+P40337); assay: Protac activity at VHL/HDAC6 in human MM1S cells assessed as reduction in protein level at 100 nM after 4 hrs by Western blot analysis
# Target sequence in this assay (P40337 whole entry, looked up): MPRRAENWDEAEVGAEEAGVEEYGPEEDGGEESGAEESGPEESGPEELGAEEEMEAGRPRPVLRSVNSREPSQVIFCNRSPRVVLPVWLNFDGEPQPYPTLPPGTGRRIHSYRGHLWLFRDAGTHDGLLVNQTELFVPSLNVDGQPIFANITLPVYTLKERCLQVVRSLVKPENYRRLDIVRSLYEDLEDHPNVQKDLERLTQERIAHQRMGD
# Target sequence in this assay (Q9UBN7 whole entry, looked up): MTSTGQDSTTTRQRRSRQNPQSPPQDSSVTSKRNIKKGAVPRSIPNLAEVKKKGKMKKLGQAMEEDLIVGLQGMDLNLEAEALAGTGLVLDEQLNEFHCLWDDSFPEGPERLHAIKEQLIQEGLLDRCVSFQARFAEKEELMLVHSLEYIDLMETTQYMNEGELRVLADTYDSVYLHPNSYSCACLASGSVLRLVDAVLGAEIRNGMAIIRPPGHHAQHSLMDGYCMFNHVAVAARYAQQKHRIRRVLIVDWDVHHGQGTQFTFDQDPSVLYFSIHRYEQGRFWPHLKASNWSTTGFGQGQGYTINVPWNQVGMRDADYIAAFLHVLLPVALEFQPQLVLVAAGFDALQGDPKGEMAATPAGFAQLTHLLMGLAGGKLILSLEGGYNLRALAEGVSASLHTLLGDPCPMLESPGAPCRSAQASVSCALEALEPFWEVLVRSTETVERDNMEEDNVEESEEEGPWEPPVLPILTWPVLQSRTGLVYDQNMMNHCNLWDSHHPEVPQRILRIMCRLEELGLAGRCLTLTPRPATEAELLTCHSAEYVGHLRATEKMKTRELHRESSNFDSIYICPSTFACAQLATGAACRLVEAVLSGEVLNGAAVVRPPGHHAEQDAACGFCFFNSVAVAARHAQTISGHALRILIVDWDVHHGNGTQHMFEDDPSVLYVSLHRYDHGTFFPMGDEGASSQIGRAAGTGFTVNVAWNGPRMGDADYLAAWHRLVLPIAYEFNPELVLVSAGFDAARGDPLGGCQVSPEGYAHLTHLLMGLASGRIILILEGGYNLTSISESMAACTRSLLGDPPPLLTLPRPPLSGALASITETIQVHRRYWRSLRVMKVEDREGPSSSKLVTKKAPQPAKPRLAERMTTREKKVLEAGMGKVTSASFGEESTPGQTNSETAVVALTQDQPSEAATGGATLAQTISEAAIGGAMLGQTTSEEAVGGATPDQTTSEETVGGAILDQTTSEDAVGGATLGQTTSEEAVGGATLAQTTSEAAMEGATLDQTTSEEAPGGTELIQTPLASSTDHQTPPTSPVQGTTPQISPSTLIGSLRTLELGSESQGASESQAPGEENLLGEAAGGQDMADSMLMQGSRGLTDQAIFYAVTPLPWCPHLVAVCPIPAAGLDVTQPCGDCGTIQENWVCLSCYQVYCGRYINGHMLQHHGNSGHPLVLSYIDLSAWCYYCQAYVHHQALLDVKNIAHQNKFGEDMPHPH
# [2] = biological target: T1, von Hippel-Lindau disease tumor suppressor/Protein deacetylase HDAC6; assay: Protac activity at VHL/HDAC6 in human MM1S cells assessed as induction of tubulin acetylation at 1 uM after 4 hrs by Western blot analysis
# In short: (§1)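 Dose-response in MM1S cells treated with degrader from 1 nM to 30 μM for 4 h. Lysates were immunoblotted for HDAC6 and acetylated tubulin.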
# Target sequence in this assay (P40337 whole entry, looked up): as the sequence (P40337 whole entry, looked up) above
# Target sequence in this assay (Q9UBN7 whole entry, looked up): as the sequence (Q9UBN7 whole entry, looked up) above
# [3] = biological target: T2, von Hippel-Lindau disease tumor suppressor/Protein deacetylase HDAC6 (Mus musculus) (UniProt Q9Z2V5+P40338); assay: Protac activity at VHL/HDAC6 in mouse 4935 cells assessed as HDAC6 degradation at 10 nM to 10 uM after 6 hrs by Western blot analysis
# In short: (§2)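 Mouse 4935 cells were treated with degraders for 6 h, then analysed by Western blot for HDAC6 and acetylated tubulin.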
# [4] = biological target: von Hippel-Lindau disease tumor suppressor/Histone deacetylase 1 (Homo sapiens) (UniProt Q13547+P40337); assay: Protac activity at VHL/HDAC1 in human MM1S cells assessed as HDAC1 degradation at 100 nM after 4 hrs by Western blot analysis
# [5] = biological target: von Hippel-Lindau disease tumor suppressor/Histone deacetylase 7 (Homo sapiens) (UniProt Q8WUI4+P40337); assay: Protac activity at VHL/HDAC7 in human MM1S cells assessed as HDAC7 degradation at 100 nM after 4 hrs by Western blot analysis
# [6] = biological target: T1, von Hippel-Lindau disease tumor suppressor/Protein deacetylase HDAC6; assay: Protac activity at VHL/HDAC6 in human MM1S cells assessed as compound-HDAC6 complex formation at 3 uM after 6 hrs
# Target sequence in this assay (P40337 whole entry, looked up): as the sequence (P40337 whole entry, looked up) above
# Target sequence in this assay (Q9UBN7 whole entry, looked up): as the sequence (Q9UBN7 whole entry, looked up) above
# [7] = biological target: T1, von Hippel-Lindau disease tumor suppressor/Protein deacetylase HDAC6; assay: Protac activity at VHL/HDAC6 in human MM1S cells assessed as HDAC6 degradation at 100 nM measured after 4 hrs by Western blot analysis; in short: as §1
# Target sequence in this assay (P40337 whole entry, looked up): as the sequence (P40337 whole entry, looked up) above
# Target sequence in this assay (Q9UBN7 whole entry, looked up): as the sequence (Q9UBN7 whole entry, looked up) above
# [8] = biological target: T1, von Hippel-Lindau disease tumor suppressor/Protein deacetylase HDAC6; assay: Protac activity at VHL/HDAC6 in human MM1S cells assessed as reduction in protein level at 100 nM after 30 mins by Western blot analysis
# Target sequence in this assay (P40337 whole entry, looked up): as the sequence (P40337 whole entry, looked up) above
# Target sequence in this assay (Q9UBN7 whole entry, looked up): as the sequence (Q9UBN7 whole entry, looked up) above
# [9] = biological target: von Hippel-Lindau disease tumor suppressor/Zinc finger protein Aiolos (Homo sapiens) (UniProt P40337+Q9UKT9); assay: Protac activity at VHL/IKZF3 in human MM1S cells assessed as IKZF3 degradation at 100 nM after 4 hrs by Western blot analysis
# [10] = biological target: T2, von Hippel-Lindau disease tumor suppressor/Protein deacetylase HDAC6 (Mus musculus); assay: Protac activity at VHL/HDAC6 in mouse 4935 cells assessed as HDAC6 degradation after 6 hrs by ELISA relative to control
# [11] = biological target: von Hippel-Lindau disease tumor suppressor/Histone deacetylase 2 (Homo sapiens) (UniProt Q92769+P40337); assay: Protac activity at VHL/HDAC2 in human MM1S cells assessed as HDAC2 degradation at 100 nM after 4 hrs by Western blot analysis
# [12] = biological target: T2, von Hippel-Lindau disease tumor suppressor/Protein deacetylase HDAC6 (Mus musculus); assay: Protac activity at VHL/HDAC6 in mouse 4935 cells assessed as tubulin acetylation at 10 nM to 10 uM after 6 hrs by Western blot analysis; in short: as §2
# [13] = biological target: T1, von Hippel-Lindau disease tumor suppressor/Protein deacetylase HDAC6; assay: Protac activity at VHL/HDAC6 in human MM1S cells assessed as induction of tubulin acetylation after 4 hrs by Western blot analysis; in short: as §1
# Target sequence in this assay (P40337 whole entry, looked up): as the sequence (P40337 whole entry, looked up) above
# Target sequence in this assay (Q9UBN7 whole entry, looked up): as the sequence (Q9UBN7 whole entry, looked up) above
# [14] = biological target: T1, von Hippel-Lindau disease tumor suppressor/Protein deacetylase HDAC6; assay: Protac activity at VHL/HDAC6 in human MCF7 cells assessed as induction of HDAC degradation by Western blot analysis
# [15] = biological target: T1, von Hippel-Lindau disease tumor suppressor/Protein deacetylase HDAC6; assay: Protac activity at VHL/HDAC6 in human MM1S cells assessed as increase in tubulin acetylation at 100 nM measured after 6 hrs by Western blot analysis
# In short: (§3)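 MM1S cells were treated with degraders at 100 nM for 6 h. Lysates were analysed by Western blot for HDAC6 and acetylated tubulin.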
# [16] = biological target: T1, von Hippel-Lindau disease tumor suppressor/Protein deacetylase HDAC6; assay: Protac activity at VHL/HDAC6 in human MM1S cells assessed as increase in tubulin acetylation at 300 nM after 4 hrs by Western blot analysis; in short: as §1
# [17] = biological target: von Hippel-Lindau disease tumor suppressor/Histone deacetylase 5 (Homo sapiens) (UniProt Q9UQL6+P40337); assay: Protac activity at VHL/HDAC5 in human MM1S cells assessed as HDAC5 degradation at 100 nM after 4 hrs by Western blot analysis
# [18] = biological target: T1, von Hippel-Lindau disease tumor suppressor/Protein deacetylase HDAC6; assay: Protac activity at VHL/HDAC6 in human MM1S cells measured after 6 hrs by ELISA relative to control
# In short: (§4)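 MM1S multiple myeloma cells exposed to degraders for 6 h. HDAC6 protein level was read by in-cell ELISA; dose-response ran from 1 nM to 3 μM. DC50 and Dmax were derived from the dose-response curve.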
# [19] = biological target: T1, von Hippel-Lindau disease tumor suppressor/Protein deacetylase HDAC6; assay: Protac activity at VHL/HDAC6 in human U87MG cells assessed as induction of HDAC degradation by Western blot analysis; conditions: U-87MG ATCC
# [20] = biological target: T1, von Hippel-Lindau disease tumor suppressor/Protein deacetylase HDAC6; assay: Protac activity at VHL/HDAC6 in human MM1S cells assessed as HDAC6 degradation at 100 nM pretreated for 1 hr in presence of HDAC6 inhibitor Next-A by Western blot analysis
# In short: (§5)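 MM1S cells were pretreated for 1 h with a pathway inhibitor or competing ligand, then given degrader at 100 nM. HDAC6 was read by Western blot. Pretreatment levels: MG132 1 μM, bortezomib 1 μM, MLN4924 5 μM, Next-A 5 μM; VHL-1 was titrated.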
# [21] = biological target: T1, von Hippel-Lindau disease tumor suppressor/Protein deacetylase HDAC6; assay: Protac activity at VHL/HDAC6 in human MM1S cells assessed as HDAC6 degradation at 100 nM pretreated for 1 hr in presence of 5 uM VHL-1 by Western blot analysis; in short: as §5
# [22] = biological target: T3, von Hippel-Lindau disease tumor suppressor/Protein deacetylase HDAC6 (Mus musculus, UniProt Q9Z2V5+P40338); assay: Protac activity at VHL/HDAC6 in mouse 4935 cells assessed as HDAC6 degradation after 6 hrs by Western blot analysis; in short: as §2
# [23] = biological target: T1, von Hippel-Lindau disease tumor suppressor/Protein deacetylase HDAC6; assay: Protac activity at VHL/HDAC6 in human MM1S cells assessed as HDAC6 degradation at 100 nM pretreated for 1 hr in presence of proteasome inhibitor MG132 by Western blot analysis; in short: as §5
# [24] = biological target: T1, von Hippel-Lindau disease tumor suppressor/Protein deacetylase HDAC6; assay: Protac activity at VHL/HDAC6 in human MM1S cells assessed as HDAC6 degradation at 100 nM pretreated for 1 hr in presence of proteasome inhibitor Bortezomib by Western blot analysis; in short: as §5
# [25] = biological target: T1, von Hippel-Lindau disease tumor suppressor/Protein deacetylase HDAC6; assay: Protac activity at VHL/HDAC6 in human MM1S cells assessed as HDAC6 degradation at 100 nM measured after 6 hrs by ELISA
# In short: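 Linker-length screen. MM1S cells were treated with degraders at 100 nM for 6 h, and HDAC6 protein level was quantified by in-cell ELISA.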
# [26] = biological target: T1, von Hippel-Lindau disease tumor suppressor/Protein deacetylase HDAC6; assay: Protac activity at VHL/HDAC6 in human MM1S cells assessed as HDAC6 degradation at 100 nM measured after 6 hrs by Western blot analysis; in short: as §3
# [27] = biological target: von Hippel-Lindau disease tumor suppressor/Histone deacetylase 3 (Homo sapiens) (UniProt O15379+P40337); assay: Protac activity at VHL/HDAC3 in human MM1S cells assessed as HDAC3 degradation at 100 nM after 4 hrs by Western blot analysis
# [28] = biological target: T1, von Hippel-Lindau disease tumor suppressor/Protein deacetylase HDAC6; assay: Protac activity at VHL/HDAC6 in human MM1S cells assessed as HDAC6 degradation at 10 nM measured after 4 hrs by Western blot analysis; in short: as §1
# [29] = biological target: von Hippel-Lindau disease tumor suppressor/Histone deacetylase 4 (Homo sapiens) (UniProt P56524+P40337); assay: Protac activity at VHL/HDAC4 in human MM1S cells assessed as HDAC4 degradation at 100 nM after 4 hrs by Western blot analysis
# [30] = biological target: von Hippel-Lindau disease tumor suppressor/DNA-binding protein Ikaros (Homo sapiens) (UniProt P40337+Q13422); assay: Protac activity at VHL/IKZF1 in human MM1S cells assessed as IKZF1 degradation at 100 nM after 4 hrs by Western blot analysis
# [31] = biological target: T1, von Hippel-Lindau disease tumor suppressor/Protein deacetylase HDAC6; assay: Protac activity at VHL/HDAC6 in human A549 cells assessed as induction of HDAC degradation by Western blot analysis
# [32] = biological target: T1, von Hippel-Lindau disease tumor suppressor/Protein deacetylase HDAC6; assay: Protac activity at VHL/HDAC6 in human MM1S cells assessed as compound-VHL complex formation at 3 uM after 6 hrs
# [33] = biological target: T1, von Hippel-Lindau disease tumor suppressor/Protein deacetylase HDAC6; assay: Protac activity at VHL/HDAC6 in human HEK293T cells assessed as induction of HDAC degradation by Western blot analysis; conditions: HEK-293T
# [34] = biological target: T3, von Hippel-Lindau disease tumor suppressor/Protein deacetylase HDAC6; assay: Protac activity at VHL/HDAC6 in mouse 4935 cells assessed as HDAC6 degradation after 6 hrs by ELISA
# [35] = biological target: T1, von Hippel-Lindau disease tumor suppressor/Protein deacetylase HDAC6; assay: Protac activity at VHL/HDAC6 in human MM1S cells measured after 6 hrs by ELISA; in short: as §4
# [36] = biological target: T1, von Hippel-Lindau disease tumor suppressor/Protein deacetylase HDAC6; assay: Protac activity at VHL/HDAC6 in human MM1S cells assessed as tubulin acetylation at 100 nM to 1 microM after 6 hrs by Western blot analysis
# T2 sequence (P40338 whole entry, looked up): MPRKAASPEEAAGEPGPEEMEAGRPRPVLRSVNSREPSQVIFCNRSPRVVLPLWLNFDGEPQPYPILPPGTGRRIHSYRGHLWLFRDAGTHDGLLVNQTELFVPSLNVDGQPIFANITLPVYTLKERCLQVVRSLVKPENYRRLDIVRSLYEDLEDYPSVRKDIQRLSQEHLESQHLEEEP
# T2 sequence (Q9Z2V5 whole entry, looked up): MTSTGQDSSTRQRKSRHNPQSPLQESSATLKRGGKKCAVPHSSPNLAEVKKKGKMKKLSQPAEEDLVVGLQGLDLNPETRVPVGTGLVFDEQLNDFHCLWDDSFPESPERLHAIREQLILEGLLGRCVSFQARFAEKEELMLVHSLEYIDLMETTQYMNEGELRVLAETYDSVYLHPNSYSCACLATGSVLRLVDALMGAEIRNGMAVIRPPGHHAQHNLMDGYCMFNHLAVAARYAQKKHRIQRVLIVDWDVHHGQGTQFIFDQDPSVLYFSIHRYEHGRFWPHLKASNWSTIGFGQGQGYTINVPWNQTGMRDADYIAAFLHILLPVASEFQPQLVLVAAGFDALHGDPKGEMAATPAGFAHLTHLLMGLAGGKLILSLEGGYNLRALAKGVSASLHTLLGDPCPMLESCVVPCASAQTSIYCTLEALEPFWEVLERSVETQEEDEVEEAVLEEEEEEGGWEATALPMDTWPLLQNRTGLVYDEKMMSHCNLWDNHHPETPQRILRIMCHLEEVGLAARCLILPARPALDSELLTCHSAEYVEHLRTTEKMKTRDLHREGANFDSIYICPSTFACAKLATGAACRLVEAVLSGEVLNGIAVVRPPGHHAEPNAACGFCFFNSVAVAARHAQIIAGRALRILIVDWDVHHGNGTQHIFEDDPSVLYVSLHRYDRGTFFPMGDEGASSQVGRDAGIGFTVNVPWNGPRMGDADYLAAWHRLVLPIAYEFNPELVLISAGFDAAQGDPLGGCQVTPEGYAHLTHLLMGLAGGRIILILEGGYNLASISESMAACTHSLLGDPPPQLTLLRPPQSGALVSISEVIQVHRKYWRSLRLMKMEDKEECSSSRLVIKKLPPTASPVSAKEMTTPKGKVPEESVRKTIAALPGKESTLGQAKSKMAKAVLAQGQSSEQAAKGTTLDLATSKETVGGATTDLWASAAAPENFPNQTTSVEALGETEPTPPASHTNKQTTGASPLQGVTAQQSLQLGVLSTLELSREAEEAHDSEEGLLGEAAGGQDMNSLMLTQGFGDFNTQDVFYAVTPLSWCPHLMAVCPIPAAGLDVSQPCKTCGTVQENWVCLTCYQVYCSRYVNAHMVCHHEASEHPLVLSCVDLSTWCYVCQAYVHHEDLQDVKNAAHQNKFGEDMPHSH
# T3 sequence (Q9Z2V5 whole entry): as the sequence (Q9Z2V5 whole entry, looked up) above
# T3 sequence (P40338 whole entry): as the sequence (P40338 whole entry, looked up) above
smiles,measurement,setting,value
CCCCN(Cc1ccc(C(=O)NO)cc1)C(=O)Nc1ccc(OCCCCCCCCCCCn2cc(CCCCC(=O)N[C@H](C(=O)N3C[C@H](O)C[C@H]3C(=O)NCc3ccc(-c4scnc4C)cc3)C(C)(C)C)nn2)cc1,Activity,[1],Active
same,Activity,[2],Active
same,Activity,[3],Active
same,Activity,[4],inactive
same,Activity,[5],inactive
same,Activity,[6],Active
same,Activity,[7],Active
same,Activity,[8],Active
same,Activity,[9],inactive
same,Emax,[10],57%
same,Activity,[11],inactive
same,Activity,[12],Active
same,Activity,[13],Dose-dependent effect
same,Activity,[14],Dose-dependent effect
same,Activity,[15],Active
same,Activity,[16],Active
same,Activity,[17],inactive
same,Emax,[18],90%
same,Activity,[19],Dose-dependent effect
same,Activity,[20],inactive
same,Activity,[21],inactive
same,DC50,[22],12 nM
same,Activity,[23],inactive
same,Activity,[24],inactive
same,Activity,[25],Active
same,Activity,[26],Active
same,Activity,[27],inactive
same,Activity,[28],Active
same,Activity,[29],inactive
same,Activity,[30],inactive
same,Activity,[31],Dose-dependent effect
same,Activity,[32],Active
same,Activity,[33],Dose-dependent effect
same,DC50,[34],4.3 nM
same,DC50,[35],7.1 nM
same,Activity,[36],Active
